Data on 1 compound can be found in ChEMBL document CHEMBL2062496, “Identification of a sirtuin 3 inhibitor that displays selectivity over sirtuin 1 and 2” (Eur J Med Chem, 2012).

Active and inactive are the calls of the source. No cut-off for these calls is given here.

Test [1] concerns PC-3. The test can be described thus: Growth inhibition of human PC3 cells assessed as cell growth at 10 uM after 48 hrs by MTT assay; values are per cent of control. The conditions noted are these: PC-3, 48 h. On the technique in general: Formazan colour is commonly taken as a measure of viable cells.
The target in test [2] is T1, NAD-dependent protein deacetylase sirtuin-2 (Homo sapiens) (UniProt Q8IXJ6).
T1 sequence (whole entry): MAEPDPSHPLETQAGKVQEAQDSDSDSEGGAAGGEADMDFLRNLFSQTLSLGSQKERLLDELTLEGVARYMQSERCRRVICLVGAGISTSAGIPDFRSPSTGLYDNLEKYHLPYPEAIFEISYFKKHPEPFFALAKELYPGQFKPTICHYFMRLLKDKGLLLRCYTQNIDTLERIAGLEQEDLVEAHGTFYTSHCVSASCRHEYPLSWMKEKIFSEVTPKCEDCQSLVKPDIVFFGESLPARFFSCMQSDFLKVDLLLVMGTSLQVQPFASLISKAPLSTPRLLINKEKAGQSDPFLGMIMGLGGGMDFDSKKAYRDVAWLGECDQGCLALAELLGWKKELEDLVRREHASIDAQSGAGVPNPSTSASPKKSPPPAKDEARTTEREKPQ
Nature of the test: Inhibition of human SIRT2 assessed as enzyme activity using Fluor-de-Lys as substrate at 1 mM by fluorometry. Further details: scale not given: the % may be the effect or the level left. The method, boiled down: (§1)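 Commercial Fluor-de-Lys kit, substrate human p53 379–382 peptide (Arg-His-Lys-Lys(Ac)). Human Sirt1 or Sirt2 was incubated with substrate, NAD+ and compound at 1 mM, also tested at 100 µM. Fluorescence scales with Lys382 deacetylation. Activity is expressed relative to control, mean ± S.E.M. of 3–4 replicates.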

Test [3] concerns IGROV-1. The test can be described thus: Growth inhibition of human IGROV1 cells assessed as cell growth at 10 uM after 48 hrs by MTT assay; values are per cent of control. The conditions noted are these: IGROV-1, 48 h.
The test system of test [4] is SK-MEL-5. The test can be described thus: Growth inhibition of human SK-MEL-5 cells assessed as cell growth at 10 uM after 48 hrs by MTT assay; values are per cent of control. The note with it: SK-MEL-5, 48 h.
In test [5] the test system is SF-268. The test can be described thus: Growth inhibition of human SF268 cells assessed as cell growth at 10 uM after 48 hrs by MTT assay; values are per cent of control. The conditions noted are these: SF-268, 48 h.
The test system of test [6] is MCF7. The test can be described thus: Growth inhibition of human MCF7 cells assessed as cell growth at 10 uM after 48 hrs by MTT assay; values are per cent of control. The conditions noted are these: MCF7, 48 h.
In test [7] the test system is ACHN. The test can be described thus: Growth inhibition of human ACHN cells assessed as cell growth at 10 uM after 48 hrs by MTT assay; values are per cent of control.
The subject of test [8] is K562. Nature of the test: Growth inhibition of human K562 cells assessed as cell growth at 10 uM after 48 hrs by MTT assay; values are per cent of control. The note with it: K562, 48 h.
The test system of test [9] is HOP-62. The test can be described thus: Growth inhibition of human HOP62 cells assessed as cell growth at 10 uM after 48 hrs by MTT assay; values are per cent of control. The note with it: HOP-62, 48 h.
In test [10] the test system is SK-MEL-28. Nature of the test: Reduction in ATP level in human SK-MEL-28 cells at 100 uM maintained in Locke's solution after 24 hrs by luciferase-based assay in absence of GF and glucose. Format: functional, cell-based. Summed up:
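SK-MEL-28 cells were grown 24 h in Locke's saline lacking glucose and serum, with or without 100 µM compound; antimycin was the positive control. Cellular ATP was released with a somatic-cell releasing reagent, then luciferase/luciferin assay mix was added and bioluminescence read. Mean ± S.E.M. of 10–14 replicates from 3 separate experiments.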

For test [11], the system named is 786-0. The test can be described thus: Growth inhibition of human 786-0 cells assessed as cell growth at 10 uM after 48 hrs by MTT assay; values are per cent of control. The note with it: 786-0, 48 h.
The subject of test [12] is NCI-H226. The test can be described thus: Growth of human NCI-H226 cells assessed as cell growth at 10 uM after 48 hrs by MTT assay. The conditions noted are these: NCI-H226, 48 h.
Test [13] relates to SK-OV-3. The test can be described thus: Growth inhibition of human SKOV3 cells assessed as cell growth at 10 uM after 48 hrs by MTT assay; values are per cent of control. The conditions noted are these: SK-OV-3, 48 h.
The test system of test [14] is T47D. Nature of the test: Growth inhibition of human T47D cells assessed as cell growth at 10 uM after 48 hrs by MTT assay; values are per cent of control.
Test [15] relates to HOP-92. The test can be described thus: Growth of human HOP92 cells assessed as cell growth at 10 uM after 48 hrs by MTT assay. The note with it: HOP-92, 48 h.
Test [16] concerns the target T1, NAD-dependent protein deacetylase sirtuin-2 (Homo sapiens). Nature of the test: Inhibition of human SIRT2 assessed as enzyme activity using Fluor-de-Lys as substrate at 100 uM by fluorometry. Summed up:
as §1

Test [17] can be described thus: Growth inhibition of human Hs 578T cells assessed as cell growth at 10 uM after 48 hrs by MTT assay; values are per cent of control.
Test [18] relates to COLO 205. Nature of the test: Growth inhibition of human COLO205 cells assessed as cell growth at 10 uM after 48 hrs by MTT assay; values are per cent of control. The note with it: COLO 205, 48 h.
Test [19] has as its system HL-60(TB). Nature of the test: Growth inhibition of human HL-60(TB) cells assessed as cell growth at 10 uM after 48 hrs by MTT assay. Format: functional. The note with it: HL-60, 48 h, read-out: GI.
The subject of test [20] is UACC-257. The test can be described thus: Growth inhibition of human UACC257 cells assessed as cell growth at 10 uM after 48 hrs by MTT assay; values are per cent of control. The conditions noted are these: UACC-257, 48 h.
In test [21] the test system is UO-31. Nature of the test: Growth of human UO31 cells assessed as cell growth at 10 uM after 48 hrs by MTT assay. The note with it: UO-31, 48 h.
Test [22] deals with SK-MEL-28. The test can be described thus: Effect on ATP level in human SK-MEL-28 cells maintained in medium containing GF and glucose at 100 uM after 24 hrs by luciferase-based assay. Format: functional, cell-based. The method, boiled down:
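SK-MEL-28 cells in DMEM with 10% FBS, grown 24 h in 96-well plates in regular medium (growth factors, glucose), with or without compound at 100 µM. Antimycin served as positive control. Cellular ATP was released with a somatic cell releasing reagent and read by luciferase/luciferin bioluminescence. Mean ± S.E.M. of 10–14 replicates from 3 separate experiments.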

Test [23] has as its system SK-MEL-2. The test can be described thus: Growth inhibition of human SK-MEL-2 cells assessed as cell growth at 10 uM after 48 hrs by MTT assay; values are per cent of control. The note with it: SK-MEL-2, 48 h.

As for `c1cncc(-c2cnn[nH]2)c1`, the growth, % of control at 10 µM in test [1] stood at 88.5%; in [3], 113%; in test [4], 103%; in test [5], 113%; in [6], 117%; in test [7], 111%. The growth, % of control at 10 µM came out at 75.2% in test [8]; 90.9% in test [9]; 104% in [11]; 80.6% in [12]; 48% in test [13]; 102% in test [14]. For the same compound, the growth, % of control at 10 µM in [15] was 80.8%; in test [17], 118%; in test [18], 23.8%; in [20] it was 90.3%; in [21], 76%; in [23], 109%. For the same compound, in [2], the Activity is 92%. In addition, the outcome in test [10] was Active. The inhibition result in [16] is “inactive”. In addition, the inhibition of growth at 10 µM in test [19] is 92.9%. Also, in test [22], the outcome was inactive.
